Data as given in ChEMBL document CHEMBL3112520, “Synthesis and biological evaluation of 2,5-di(7-indolyl)-1,3,4-oxadiazoles, and 2- and 7-indolyl 2-(1,3,4-thiadiazolyl)ketones as antimicrobials” (Bioorg Med Chem, 2014).
Activity calls are given as the source filed them. The calls are words filed in the database; no cut-off is given here.

What was measured:
[1] = Solubility of the compound; assay type: physicochemical
[2] = test system: Bacillus subtilis; assay: Antibacterial activity against Bacillus subtilis 168 assessed as growth inhibition at late exponential phase at 200 uM after 16 hrs; assay type: functional; conditions: for inhibition of growth at 200 µM: subsp. subtilis str. 168, 16 h, read-out: GI; for growth inhibition (GI): subsp. subtilis str. 168
In short: (§1)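 Compounds were made up as 50 mM DMSO stocks and diluted in LB medium to 200 µM. Cultures were grown at 37 °C with 600 rpm shaking. OD600 was read every 10 min for 16 h, with LB as the blank. Samples were run in triplicate, and growth curves were compared with cells given equal amounts of DMSO.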

[3] = test system: Escherichia coli; assay: Antibacterial activity against Escherichia coli DH5[alpha] assessed as growth inhibition at late exponential phase at 200 uM after 16 hrs; assay type: functional; conditions: for inhibition of growth at 200 µM: read-out: GI; in short: as §1
[4] = Inhibition of RNA polymerase-sigma factor (unknown origin) interaction at 15 uM after 1 hr by ELISA
In short: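 ELISA: purified full-length σA (250 nM in PBS) was coated overnight at 4 °C, then blocked with 1% (w/v) BSA in PBS at room temperature. After PBS/Tween-20 washes, rabbit anti-GST (1:2000) and then HRP goat anti-rabbit (1:2000) were each applied for 1 h at room temperature. TMB substrate was added, shaken for 6 min at room temperature, and absorbance read at 600 nm.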

| SMILES | solubility [1] | inhibition of growth at 200 µM [2] [%] | growth inhibition (GI) [3] | inhibition [4] [%] | inhibition of growth at 200 µM [3] [%] | growth inhibition (GI) [2] |
| --- | --- | --- | --- | --- | --- | --- |
| COc1cc(OC)c2c(-c3ccccc3)c(-c3ccccc3)[nH]c2c1C(=O)C(=O)NNC(=O)C(=O)c1c(OC)cc(OC)c2c(-c3ccccc3)c(-c3ccccc3)[nH]c12 | ND(Insoluble) |  |  |  |  |  |
| COc1cc(OC)c2c(-c3ccc(Cl)cc3)c[nH]c2c1C(=O)NNC(=O)c1c(OC)cc(OC)c2c(-c3ccc(Cl)cc3)c[nH]c12 |  | 29.8 | inactive | 62.6 |  |  |
| COc1cc(OC)c2c(-c3ccccc3)c(-c3ccccc3)[nH]c2c1-c1nnc(-c2nnc(-c3c(OC)cc(OC)c4c(-c5ccccc5)c(-c5ccccc5)[nH]c34)o2)o1 | ND(Insoluble) |  |  |  |  |  |
| COc1cc(OC)c2c(-c3ccc(Cl)cc3)c(C(=O)C(=O)NNC(=S)N(C)C)[nH]c2c1 |  | 32.5 |  | 20.4 | 47 |  |
| COc1cc(OC)c2c(-c3ccc(Br)cc3)c[nH]c2c1C(=O)NNC(=O)c1c(OC)cc(OC)c2c(-c3ccc(Br)cc3)c[nH]c12 |  | 14.3 |  | 39.5 | 37.4 |  |
| COc1cc(OC)c2c(-c3ccc(Br)cc3)c(C(=O)C(=O)NNC(=S)N(C)C)[nH]c2c1 |  | 69.9 |  | 20.8 | 70 |  |
| COc1cc(OC)c2c(-c3ccc(Cl)cc3)c[nH]c2c1-c1nnc(-c2c(OC)cc(OC)c3c(-c4ccc(Cl)cc4)c[nH]c23)o1 |  |  | inactive | 17.8 |  | inactive |
| COc1cc(OC)c2c(-c3ccccc3)c(-c3ccccc3)[nH]c2c1C(=O)NNC(=O)c1c(OC)cc(OC)c2c(-c3ccccc3)c(-c3ccccc3)[nH]c12 | ND(Insoluble) |  |  |  |  |  |
| COc1cc(OC)c2c(-c3ccccc3)c(-c3ccccc3)[nH]c2c1-c1nnc(-c2c(OC)cc(OC)c3c(-c4ccccc4)c(-c4ccccc4)[nH]c23)o1 | ND(Insoluble) |  |  |  |  |  |
| COc1cc(OC)c2c(-c3ccc(Br)cc3)c[nH]c2c1-c1nnc(-c2c(OC)cc(OC)c3c(-c4ccc(Br)cc4)c[nH]c23)o1 |  |  | inactive | 16.8 |  | inactive |
| COc1cc(OC)c2c(-c3ccc(Br)cc3)c(C(=O)c3nnc(N(C)C)s3)[nH]c2c1 |  |  |  | 19 | 16.8 | inactive |
| COc1cc(OC)c2c(-c3ccc(Cl)cc3)c(C(=O)c3nnc(N(C)C)s3)[nH]c2c1 |  |  |  | 17.2 | 10.6 | inactive |
| COc1cc(OC)c2c(-c3ccccc3)c(-c3ccccc3)[nH]c2c1C(=O)NNC(=O)C(=O)NNC(=O)c1c(OC)cc(OC)c2c(-c3ccccc3)c(-c3ccccc3)[nH]c12 | ND(Insoluble) |  |  |  |  |  |
